Results: ChEMBL document CHEMBL1128281 (J Med Chem, 1995)

Assays:
[1] = biological target: Serotonin 2 (5-HT2) receptor (Rattus norvegicus, UniProt P30994+P08909+P14842); assay: Affinity for 5-hydroxytryptamine 2 receptor binding sites by its ability to displace [3H]spiperone from rat frontal cortex.
[2] = species on record: Mus musculus; assay: Ability to inhibit apomorphine-induced climbing behavior in mice.; assay type: functional
Method in brief: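 Male CD-1 mice (18–30 g) were adapted for 1 h in wire-mesh cages, 8 per dose group. Distilled water or drug was given ip 30 or 60 min before apomorphine 1.5 mg/kg sc.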

[3] = species on record: Rattus norvegicus; assay: Ability to block apomorphine-induced stereotypy in rats.; assay type: functional
Method in brief: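 Male Wistar rats (150–250 g), 6–10 per dose group, given distilled water or test drug ip; apomorphine 1.5 mg/kg sc 50 min later. Rats were placed singly in cages and scored 10 min afterwards for continuous stereotyped licking or sniffing. Inhibition was the number of animals protected versus controls. ED50 was obtained by probit analysis.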

Row | Structure (SMILES) | IC50 [1] | ED50 [2] | ED50 [3]
1 | COc1cc(OCCCN2CCC(c3noc4cc(F)ccc34)CC2)ccc1C(C)=O | 23 nM | 0.28 mg/kg | 8.2 mg/kg
2 | CC(=O)c1ccc(OCCCN2CCC(c3noc4cc(F)ccc34)CC2)c(C)c1 |  | 0.25 mg/kg | 31.4 mg/kg
3 | COc1cc(Br)ccc1OCCCN1CCC(c2noc3cc(F)ccc23)CC1 | 49 nM | 1.6 mg/kg | 15.3 mg/kg
4 | COc1cc(/C(C)=N\N)ccc1OCCCN1CCC(c2noc3cc(F)ccc23)CC1 | 20 nM | 0.64 mg/kg | 17.4 mg/kg
5 | CCCCC(=O)c1ccc(OCCCN2CCC(c3noc4cc(F)ccc34)CC2)c(OC)c1 | 89 nM | 0.78 mg/kg | 16.9 mg/kg
6 | Nc1ccccc1OCCCN1CCC(c2noc3cc(F)ccc23)CC1 |  | 0.42 mg/kg | 5.5 mg/kg
7 | COc1cc(C(C)=O)ccc1OCCCCN1CCC(c2noc3cc(F)ccc23)CC1 | 8.5 nM | 0.68 mg/kg | 7.5 mg/kg
8 | COc1cc(/C(C)=N\O)ccc1OCCCN1CCC(c2noc3cc(F)ccc23)CC1 | 0.7 nM | 1.1 mg/kg | > 80 mg/kg
9 | CC(=O)c1cccc(OCCCN2CCC(c3noc4cc(F)ccc34)CC2)c1 | 63 nM | 0.39 mg/kg | 6.4 mg/kg
10 | CC(=O)c1cc(C)ccc1OCCCN1CCC(c2noc3cc(F)ccc23)CC1 | 153 nM | 5.6 mg/kg | 25.1 mg/kg
11 | COc1cc(C(C)=O)ccc1OCCCCN1CCC(c2noc3ccccc23)CC1 | 34 nM | 1.6 mg/kg | 17 mg/kg
12 | COc1ccc(NC(C)=O)cc1OCCCN1CCC(c2noc3cc(F)ccc23)CC1 | 3.8 nM | 0.6 mg/kg | 30.1 mg/kg
13 | CNc1cc(C(C)=O)ccc1OCCCN1CCC(c2noc3cc(F)ccc23)CC1 | 42 nM | 0.15 mg/kg | 47.6 mg/kg
14 | COc1cc(C(C)=O)ccc1OCCCN1CCC(c2noc3cc(Cl)ccc23)CC1 | 4.9 nM | 3.3 mg/kg | > 80 mg/kg
15 | COc1ccccc1OCCCN1CCC(c2noc3cc(F)ccc23)CC1 | 5.2 nM | 0.48 mg/kg | 9.7 mg/kg
16 | COc1cc(C(=O)N(C)C)ccc1OCCCN1CCC(c2noc3cc(F)ccc23)CC1 | 5.2 nM | 0.72 mg/kg | 26.7 mg/kg
17 | CC(O)c1ccc(OCCCN2CCC(c3noc4cc(F)ccc34)CC2)c(O)c1 (stereo unspecified) | 53 nM | 0.058 mg/kg | 3.6 mg/kg
18 | CC(=O)c1ccc(OCCCN2CCC(c3noc4cc(F)ccc34)CC2)cc1C | 36 nM | 1.2 mg/kg | 52.3 mg/kg
19 | Fc1ccc2c(C3CCN(CCCOc4ccccc4)CC3)noc2c1 | 33 nM | 0.62 mg/kg | 7.1 mg/kg
20 | COc1cc2cc[nH]c2cc1OCCCN1CCC(c2noc3cc(F)ccc23)CC1 | 3.2 nM | 2.7 mg/kg | 8.6 mg/kg
21 | COc1cc(C(C)=O)ccc1SCCCN1CCC(c2noc3cc(F)ccc23)CC1 | 41 nM | 2 mg/kg | 13.6 mg/kg
22 | COc1cc2c(cc1OCCCN1CCC(c3noc4cc(F)ccc34)CC1)CCCC2=O | < 10 nM | 2.3 mg/kg | 25 mg/kg
23 | CC(=O)c1ccc2c(c1)OCC(CCN1CCC(c3noc4cc(F)ccc34)CC1)O2 (stereo unspecified) | 91 nM | 13.7 mg/kg | > 80 mg/kg
24 | C=C(C)c1ccc(OCCCN2CCC(c3noc4cc(F)ccc34)CC2)c(OC)c1 | 20 nM | 0.55 mg/kg | 25 mg/kg

Row | Structure (SMILES) | IC50 [1] | ED50 [2] | ED50 [3]
25 | CC(=O)c1ccc(OCCCN2CCC(c3noc4cc(F)ccc34)CC2)cc1 | 5.5 nM | 0.84 mg/kg | 5.7 mg/kg
26 | CNc1ccccc1OCCCN1CCC(c2noc3cc(F)ccc23)CC1 | 17 nM | 0.81 mg/kg | 22.3 mg/kg
27 | COc1cc(C(C)=O)ccc1NCCCN1CCC(c2noc3cc(F)ccc23)CC1 | 18 nM | 0.26 mg/kg | 9.3 mg/kg
28 | CCC(=O)c1ccc(OCCCN2CCC(c3noc4cc(F)ccc34)CC2)c(OC)c1 | 11 nM | 0.77 mg/kg | > 20 mg/kg
29 | CC(=O)c1ccc(OCCCN2CCC(c3noc4cc(F)ccc34)CC2)c(N(C)C)c1 | 16 nM | 0.15 mg/kg | 4.3 mg/kg
30 | COc1cc(C(C)=O)ccc1OCCN1CCC(c2noc3ccccc23)CC1 | 26 nM | 7.4 mg/kg | 
31 | COc1cc(C(C)O)ccc1OCCCN1CCC(c2noc3cc(F)ccc23)CC1 (stereo unspecified) | 22 nM | 0.12 mg/kg | 22.7 mg/kg
32 | COc1ccc(N)cc1OCCCN1CCC(c2noc3cc(F)ccc23)CC1 | 2 nM | 0.16 mg/kg | 13 mg/kg
33 | COc1cc(C(C)=O)ccc1OCCCN1CCC(c2noc3ccc(F)cc23)CC1 | 122 nM | 5.2 mg/kg | > 80 mg/kg
34 | COc1cc(C(N)=O)ccc1OCCCN1CCC(c2noc3cc(F)ccc23)CC1 | 0.9 nM | 1.6 mg/kg | 22.7 mg/kg
35 | COc1cc(C(C)=O)ccc1OCCCCN1CCC(c2noc3cc(Cl)ccc23)CC1 | 143 nM | 2.4 mg/kg | 9.7 mg/kg
36 | COc1cc(C(=O)c2ccccc2)ccc1OCCCN1CCC(c2noc3cc(F)ccc23)CC1 | 241 nM | 18.1 mg/kg | > 80 mg/kg
37 | CCc1ccc(OCCCN2CCC(c3noc4cc(F)ccc34)CC2)c(OC)c1 | 16 nM | 0.18 mg/kg | 9.5 mg/kg
38 | COc1cc(C(=O)C(F)(F)F)ccc1OCCCN1CCC(c2noc3cc(F)ccc23)CC1 | 38 nM | 2.2 mg/kg | > 20 mg/kg
39 | COc1cc(C(C)=O)ccc1OCCN1CCC(c2noc3cc(F)ccc23)CC1 | 67 nM | 5.3 mg/kg | > 80 mg/kg
40 | COc1cc(C#N)ccc1OCCCN1CCC(c2noc3cc(F)ccc23)CC1 | 45 nM | 1 mg/kg | 15.7 mg/kg
41 | COc1cc(C(C)=O)ccc1OCCCN1CCC(c2noc3ccccc23)CC1 | 3.5 nM | 0.67 mg/kg | 20.8 mg/kg
42 | COc1cc(C(C)=O)cc(OC)c1OCCCN1CCC(c2noc3cc(F)ccc23)CC1 | < 10 nM | 0.72 mg/kg | 13.6 mg/kg
43 | COc1cc(C(C)=O)ccc1OCCN1CCC(c2noc3cc(Cl)ccc23)CC1 | 45 nM | > 20 mg/kg | 
44 | CC(=O)c1ccc(OCCCN2CCC(c3noc4cc(F)ccc34)CC2)c(O)c1 | 2.9 nM | 0.054 mg/kg | 0.7 mg/kg
45 | CCOc1cc(C(C)=O)ccc1OCCCN1CCC(c2noc3cc(F)ccc23)CC1 | 3.8 nM | 0.56 mg/kg | 14.5 mg/kg
46 | CC(=O)Nc1cc(C(C)=O)ccc1OCCCN1CCC(c2noc3cc(F)ccc23)CC1 | 20 nM | 0.049 mg/kg | 21.1 mg/kg
47 | CSc1cc(C(C)=O)ccc1OCCCN1CCC(c2noc3cc(F)ccc23)CC1 | 170 nM | 20 mg/kg | 
